Laboratory results: ChEMBL document CHEMBL5058577, “EUbOPEN Chemogenomics Library 2 (Multiplex)” (2022)

Tested on: HEK-293T
Assay: Multiplex assay against HEK293T
Assay type: toxicity, cell-based
Details: human
Outline: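 Cells stained live at seeding with Hoechst33342, BioTracker Green Microtubule Cytoskeleton Dye, MitoTracker Red and Annexin V Alexa Fluor 680 were imaged on a CQ1 microscope at 37°C and 5% CO2 after compound addition. Their classification by CellPathfinder machine-learning gating ran from Hoechst high-intensity objects versus normal cells, to healthy, pyknosed or fragmented nuclei among normal cells, to mitotic or apoptotic among pyknosed cells. Tubulin, mitochondrial-mass and membrane-permeability phenotypes are per cents of healthy-nucleus cells.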

[1] = 12 h, 1 µM, compound concentration 1 uM, replicate 1
[2] = 12 h, 1 µM, compound concentration 1 uM, replicate 2
[3] = 12 h, 10 µM, compound concentration 10 uM, replicate 1
[4] = 12 h, 10 µM, compound concentration 10 uM, replicate 2
[5] = 24 h, 1 µM, compound concentration 1 uM, replicate 1
[6] = 24 h, 1 µM, compound concentration 1 uM, replicate 2
[7] = 24 h, 10 µM, compound concentration 10 uM, replicate 1
[8] = 24 h, 10 µM, compound concentration 10 uM, replicate 2
[9] = 48 h, 1 µM, compound concentration 1 uM, replicate 1
[10] = 48 h, 1 µM, compound concentration 1 uM, replicate 2
[11] = 48 h, 10 µM, compound concentration 10 uM, replicate 1
[12] = 48 h, 10 µM, compound concentration 10 uM, replicate 2

Compound: CN1CCN2c3ncccc3Cc3ccccc3C2C1 (centres undefined) [MIRTAZAPINE]
- Population Apoptotic (%) [1]: 58%
- Population Fragmented Nuclei (%) [1]: 4%
- Population Healthy Nuclei (%) [1]: 88%
- Population Hoechst High Intensity Objects (%) [1]: 5%
- Population Membrane Permeable-Phenotype (%) [1]: 0%
- Population Mitochondria Different-Phenotype (%) [1]: 41%
- Population Mitotic Cells (%) [1]: 41%
- Population Normal (%) [1]: 94%
- Population Pyknosed Nuclei (%) [1]: 7%
- Population Tubulin-Different-Phenotype (%) [1]: 22%
- Total Cell Count [1]: 402
- Population Apoptotic (%) [2]: 51%
- Population Fragmented Nuclei (%) [2]: 3%
- Population Healthy Nuclei (%) [2]: 79%
- Population Hoechst High Intensity Objects (%) [2]: 7%
- Population Mitochondria Different-Phenotype (%) [2]: 68%
- Population Mitotic Cells (%) [2]: 48%
- Population Normal (%) [2]: 92%
- Population Pyknosed Nuclei (%) [2]: 17%
- Population Tubulin-Different-Phenotype (%) [2]: 21%
- Total Cell Count [2]: 329
- Population Apoptotic (%) [3]: 45%
- Population Fragmented Nuclei (%) [3]: 9%
- Population Healthy Nuclei (%) [3]: 75%
- Population Hoechst High Intensity Objects (%) [3]: 6%
- Population Membrane Permeable-Phenotype (%) [3]: 0%
- Population Mitochondria Different-Phenotype (%) [3]: 49%
- Population Mitotic Cells (%) [3]: 54%
- Population Normal (%) [3]: 93%
- Population Pyknosed Nuclei (%) [3]: 15%
- Population Tubulin-Different-Phenotype (%) [3]: 43%
- Total Cell Count [3]: 228
- Population Apoptotic (%) [4]: 47%
- Population Fragmented Nuclei (%) [4]: 5%
- Population Healthy Nuclei (%) [4]: 79%
- Population Membrane Permeable-Phenotype (%) [4]: 1%
- Population Mitochondria Different-Phenotype (%) [4]: 64%
- Population Mitotic Cells (%) [4]: 52%
- Population Tubulin-Different-Phenotype (%) [4]: 36%
- Total Cell Count [4]: 240
- Population Apoptotic (%) [5]: 33%
- Population Fragmented Nuclei (%) [5]: 9%
- Population Healthy Nuclei (%) [5]: 80%
- Population Hoechst High Intensity Objects (%) [5]: 3%
- Population Membrane Permeable-Phenotype (%) [5]: 0%
- Population Mitochondria Different-Phenotype (%) [5]: 35%
- Population Mitotic Cells (%) [5]: 66%
- Population Normal (%) [5]: 97%
- Population Pyknosed Nuclei (%) [5]: 10%
- Population Tubulin-Different-Phenotype (%) [5]: 18%
- Total Cell Count [5]: 601
- Population Apoptotic (%) [6]: 42%
- Population Fragmented Nuclei (%) [6]: 6%
- Population Healthy Nuclei (%) [6]: 79%
- Population Hoechst High Intensity Objects (%) [6]: 6%
- Population Mitochondria Different-Phenotype (%) [6]: 47%
- Population Mitotic Cells (%) [6]: 57%
- Population Normal (%) [6]: 93%
- Population Pyknosed Nuclei (%) [6]: 14%
- Population Tubulin-Different-Phenotype (%) [6]: 17%
- Total Cell Count [6]: 373
- Population Apoptotic (%) [7]: 44%
- Population Fragmented Nuclei (%) [7]: 9%
- Population Healthy Nuclei (%) [7]: 78%
- Population Hoechst High Intensity Objects (%) [7]: 3%
- Population Membrane Permeable-Phenotype (%) [7]: 0%
- Population Mitochondria Different-Phenotype (%) [7]: 40%
- Population Mitotic Cells (%) [7]: 55%
- Population Normal (%) [7]: 96%
- Population Pyknosed Nuclei (%) [7]: 12%
- Population Tubulin-Different-Phenotype (%) [7]: 28%
- Total Cell Count [7]: 274
- Population Apoptotic (%) [8]: 32%
- Population Fragmented Nuclei (%) [8]: 5%
- Population Healthy Nuclei (%) [8]: 80%
- Population Hoechst High Intensity Objects (%) [8]: 5%
- Population Mitochondria Different-Phenotype (%) [8]: 44%
- Population Mitotic Cells (%) [8]: 67%
- Population Normal (%) [8]: 94%
- Population Pyknosed Nuclei (%) [8]: 13%
- Population Tubulin-Different-Phenotype (%) [8]: 18%
- Total Cell Count [8]: 314
- Population Apoptotic (%) [9]: 23%
- Population Fragmented Nuclei (%) [9]: 11%
- Population Healthy Nuclei (%) [9]: 82%
- Population Hoechst High Intensity Objects (%) [9]: 2%
- Population Membrane Permeable-Phenotype (%) [9]: 1%
- Population Mitochondria Different-Phenotype (%) [9]: 19%
- Population Mitotic Cells (%) [9]: 76%
- Population Normal (%) [9]: 97%
- Population Pyknosed Nuclei (%) [9]: 6%
- Population Tubulin-Different-Phenotype (%) [9]: 13%
- Total Cell Count [9]: 885
- Population Apoptotic (%) [10]: 44%
- Population Fragmented Nuclei (%) [10]: 13%
- Population Healthy Nuclei (%) [10]: 80%
- Population Hoechst High Intensity Objects (%) [10]: 3%
- Population Membrane Permeable-Phenotype (%) [10]: 0%
- Population Mitochondria Different-Phenotype (%) [10]: 21%
- Population Mitotic Cells (%) [10]: 55%
- Population Normal (%) [10]: 96%
- Population Tubulin-Different-Phenotype (%) [10]: 9%
- Total Cell Count [10]: 562
- Population Apoptotic (%) [11]: 31%
- Population Fragmented Nuclei (%) [11]: 14%
- Population Healthy Nuclei (%) [11]: 74%
- Population Hoechst High Intensity Objects (%) [11]: 2%
- Population Membrane Permeable-Phenotype (%) [11]: 0%
- Population Mitochondria Different-Phenotype (%) [11]: 36%
- Population Mitotic Cells (%) [11]: 68%
- Population Normal (%) [11]: 97%
- Population Pyknosed Nuclei (%) [11]: 10%
- Population Tubulin-Different-Phenotype (%) [11]: 20%
- Total Cell Count [11]: 390
- Population Apoptotic (%) [12]: 30%
- Population Fragmented Nuclei (%) [12]: 11%
- Population Healthy Nuclei (%) [12]: 81%
- Population Hoechst High Intensity Objects (%) [12]: 3%
- Population Mitochondria Different-Phenotype (%) [12]: 30%
- Population Mitotic Cells (%) [12]: 69%
- Population Normal (%) [12]: 96%
- Population Pyknosed Nuclei (%) [12]: 7%
- Population Tubulin-Different-Phenotype (%) [12]: 12%
- Total Cell Count [12]: 521

Compound: c1cc(OCCCN2CCCCC2)ccc1CN1CCCCC1 [JNJ-5207852]
- Population Apoptotic (%) [1]: 36%
- Population Fragmented Nuclei (%) [1]: 6%
- Population Healthy Nuclei (%) [1]: 84%
- Population Hoechst High Intensity Objects (%) [1]: 5%
- Population Membrane Permeable-Phenotype (%) [1]: 0%
- Population Mitochondria Different-Phenotype (%) [1]: 36%
- Population Mitotic Cells (%) [1]: 63%
- Population Normal (%) [1]: 94%
- Population Pyknosed Nuclei (%) [1]: 8%
- Population Tubulin-Different-Phenotype (%) [1]: 21%
- Total Cell Count [1]: 577
- Population Apoptotic (%) [2]: 47%
- Population Fragmented Nuclei (%) [2]: 10%
- Population Healthy Nuclei (%) [2]: 75%
- Population Mitochondria Different-Phenotype (%) [2]: 53%
- Population Mitotic Cells (%) [2]: 52%
- Population Pyknosed Nuclei (%) [2]: 13%
- Population Tubulin-Different-Phenotype (%) [2]: 17%
- Total Cell Count [2]: 310
- Population Apoptotic (%) [3]: 40%
- Population Fragmented Nuclei (%) [3]: 7%
- Population Healthy Nuclei (%) [3]: 75%
- Population Hoechst High Intensity Objects (%) [3]: 7%
- Population Membrane Permeable-Phenotype (%) [3]: 0%
- Population Mitochondria Different-Phenotype (%) [3]: 63%
- Population Mitotic Cells (%) [3]: 59%
- Population Normal (%) [3]: 92%
- Population Pyknosed Nuclei (%) [3]: 17%
- Population Tubulin-Different-Phenotype (%) [3]: 52%
- Total Cell Count [3]: 328
- Population Apoptotic (%) [4]: 66%
- Population Healthy Nuclei (%) [4]: 67%
- Population Hoechst High Intensity Objects (%) [4]: 11%
- Population Membrane Permeable-Phenotype (%) [4]: 1%
- Population Mitochondria Different-Phenotype (%) [4]: 69%
- Population Mitotic Cells (%) [4]: 33%
- Population Normal (%) [4]: 88%
- Population Pyknosed Nuclei (%) [4]: 24%
- Population Tubulin-Different-Phenotype (%) [4]: 41%
- Total Cell Count [4]: 259
- Population Apoptotic (%) [5]: 25%
- Population Fragmented Nuclei (%) [5]: 6%
- Population Healthy Nuclei (%) [5]: 82%
- Population Hoechst High Intensity Objects (%) [5]: 5%
- Population Membrane Permeable-Phenotype (%) [5]: 1%
- Population Mitochondria Different-Phenotype (%) [5]: 20%
- Population Mitotic Cells (%) [5]: 74%
- Population Normal (%) [5]: 94%
- Population Pyknosed Nuclei (%) [5]: 11%
- Population Tubulin-Different-Phenotype (%) [5]: 15%
- Total Cell Count [5]: 710
- Population Apoptotic (%) [6]: 41%
- Population Fragmented Nuclei (%) [6]: 11%
- Population Healthy Nuclei (%) [6]: 79%
- Population Hoechst High Intensity Objects (%) [6]: 3%
- Population Membrane Permeable-Phenotype (%) [6]: 0%
- Population Mitochondria Different-Phenotype (%) [6]: 30%
- Population Mitotic Cells (%) [6]: 58%
- Population Normal (%) [6]: 96%
- Population Pyknosed Nuclei (%) [6]: 9%
- Population Tubulin-Different-Phenotype (%) [6]: 12%
- Total Cell Count [6]: 447
- Population Apoptotic (%) [7]: 47%
- Population Fragmented Nuclei (%) [7]: 9%
- Population Healthy Nuclei (%) [7]: 77%
- Population Hoechst High Intensity Objects (%) [7]: 6%
- Population Membrane Permeable-Phenotype (%) [7]: 1%
- Population Mitochondria Different-Phenotype (%) [7]: 47%
- Population Mitotic Cells (%) [7]: 52%
- Population Normal (%) [7]: 93%
- Population Pyknosed Nuclei (%) [7]: 13%
- Population Tubulin-Different-Phenotype (%) [7]: 44%
- Total Cell Count [7]: 414
- Population Apoptotic (%) [8]: 65%
- Population Fragmented Nuclei (%) [8]: 8%
- Population Healthy Nuclei (%) [8]: 79%
- Population Hoechst High Intensity Objects (%) [8]: 5%
- Population Membrane Permeable-Phenotype (%) [8]: 2%
- Population Mitochondria Different-Phenotype (%) [8]: 50%
- Population Mitotic Cells (%) [8]: 34%
- Population Normal (%) [8]: 94%
- Population Pyknosed Nuclei (%) [8]: 11%
- Population Tubulin-Different-Phenotype (%) [8]: 35%
- Total Cell Count [8]: 322
- Population Apoptotic (%) [9]: 17%
- Population Fragmented Nuclei (%) [9]: 14%
- Population Healthy Nuclei (%) [9]: 80%
- Population Hoechst High Intensity Objects (%) [9]: 2%
- Population Membrane Permeable-Phenotype (%) [9]: 1%
- Population Mitochondria Different-Phenotype (%) [9]: 12%
- Population Mitotic Cells (%) [9]: 82%
- Population Normal (%) [9]: 97%
- Population Pyknosed Nuclei (%) [9]: 5%
- Population Tubulin-Different-Phenotype (%) [9]: 11%
- Total Cell Count [9]: 1128
- Population Apoptotic (%) [10]: 23%
- Population Fragmented Nuclei (%) [10]: 11%
- Population Healthy Nuclei (%) [10]: 83%
- Population Hoechst High Intensity Objects (%) [10]: 1%
- Population Mitochondria Different-Phenotype (%) [10]: 17%
- Population Mitotic Cells (%) [10]: 76%
- Population Normal (%) [10]: 98%
- Population Pyknosed Nuclei (%) [10]: 4%
- Population Tubulin-Different-Phenotype (%) [10]: 9%
- Total Cell Count [10]: 746
- Population Apoptotic (%) [11]: 34%
- Population Fragmented Nuclei (%) [11]: 13%
- Population Healthy Nuclei (%) [11]: 77%
- Population Hoechst High Intensity Objects (%) [11]: 8%
- Population Membrane Permeable-Phenotype (%) [11]: 1%
- Population Mitochondria Different-Phenotype (%) [11]: 29%
- Population Mitotic Cells (%) [11]: 65%
- Population Normal (%) [11]: 91%
- Population Pyknosed Nuclei (%) [11]: 8%
- Population Tubulin-Different-Phenotype (%) [11]: 28%
- Total Cell Count [11]: 619
- Population Apoptotic (%) [12]: 52%
- Population Healthy Nuclei (%) [12]: 75%
- Population Hoechst High Intensity Objects (%) [12]: 9%
- Population Mitochondria Different-Phenotype (%) [12]: 38%
- Population Mitotic Cells (%) [12]: 47%
- Population Normal (%) [12]: 90%
- Population Pyknosed Nuclei (%) [12]: 10%
- Population Tubulin-Different-Phenotype (%) [12]: 30%
- Total Cell Count [12]: 424
